Test results from ChEMBL document CHEMBL1629465, “Efficient synthesis of novel 1,2,4-triazole fused acyclic and 21-28 membered macrocyclic and/or lariat macrocyclic oxaazathia crown compounds with potential antimicrobial activity” (2010).

Experiments:
Assay type in all cases: functional
Conditions in all cases: read-out: DIZ
[1] = tested on: Syncephalastrum racemosum; test: Antimicrobial activity against Syncephalastrum racemosum RCMB 016001 at 1 mg/ml by agar diffusion technique
Method in brief: (§1)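 Agar well diffusion. Test compounds and reference standard drugs were diluted to 5.0, 2.5 and 1.0 mg/mL and applied to 0.6 cm wells. Inhibition zone beyond the control was scored as 0 (no inhibition), + (0.1–0.5 cm), ++ (0.6–1.0 cm) or +++ (1.0–1.5 cm).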

Pseudomonas aeruginosa [2] = test: Antimicrobial activity against Pseudomonas aeruginosa RCMB 102002 at 5 mg/ml by agar diffusion technique; method in brief: as §1
Escherichia coli [3] = test: Antimicrobial activity against Escherichia coli RCMB 103001 at 2.5 mg/ml by agar diffusion technique; method in brief: as §1
Bacillus subtilis [4] = test: Antimicrobial activity against Bacillus subtilis RCMB 101001 at 5 mg/ml by agar diffusion technique; method in brief: as §1
Penicillium italicum [5] = test: Antimicrobial activity against Penicillium italicum RCMB 001018 at 2.5 mg/ml by agar diffusion technique; method in brief: as §1
Bacillus subtilis [6] = test: Antimicrobial activity against Bacillus subtilis RCMB 101001 at 2.5 mg/ml by agar diffusion technique; method in brief: as §1
Staphylococcus aureus [7] = test: Antimicrobial activity against Staphylococcus aureus RCMB 106001 at 2.5 mg/ml by agar diffusion technique; method in brief: as §1
Escherichia coli [8] = test: Antimicrobial activity against Escherichia coli RCMB 103001 at 1 mg/ml by agar diffusion technique; method in brief: as §1
Penicillium italicum [9] = test: Antimicrobial activity against Penicillium italicum RCMB 001018 at 5 mg/ml by agar diffusion technique; method in brief: as §1
Candida albicans [10] = test: Antimicrobial activity against Candida albicans RCMB 005003 at 5 mg/ml by agar diffusion technique; method in brief: as §1
Bacillus subtilis [11] = test: Antimicrobial activity against Bacillus subtilis RCMB 101001 at 1 mg/ml by agar diffusion technique; method in brief: as §1
[12] = tested on: Syncephalastrum racemosum; test: Antimicrobial activity against Syncephalastrum racemosum RCMB 016001 at 2.5 mg/ml by agar diffusion technique; method in brief: as §1
Candida albicans [13] = test: Antimicrobial activity against Candida albicans RCMB 005003 at 2.5 mg/ml by agar diffusion technique; method in brief: as §1
Staphylococcus aureus [14] = test: Antimicrobial activity against Staphylococcus aureus RCMB 106001 at 1 mg/ml by agar diffusion technique; method in brief: as §1
Penicillium italicum [15] = test: Antimicrobial activity against Penicillium italicum RCMB 001018 at 1 mg/ml by agar diffusion technique; method in brief: as §1
[16] = tested on: Syncephalastrum racemosum; test: Antimicrobial activity against Syncephalastrum racemosum RCMB 016001 at 5 mg/ml by agar diffusion technique; method in brief: as §1
Aspergillus fumigatus [17] = test: Antimicrobial activity against Aspergillus fumigatus RCMB 002008 at 2.5 mg/ml by agar diffusion technique; method in brief: as §1
Staphylococcus aureus [18] = test: Antimicrobial activity against Staphylococcus aureus RCMB 106001 at 5 mg/ml by agar diffusion technique; method in brief: as §1
Pseudomonas aeruginosa [19] = test: Antimicrobial activity against Pseudomonas aeruginosa RCMB 102002 at 2.5 mg/ml by agar diffusion technique; method in brief: as §1
Escherichia coli [20] = test: Antimicrobial activity against Escherichia coli RCMB 103001 at 5 mg/ml by agar diffusion technique; method in brief: as §1
Aspergillus fumigatus [21] = test: Antimicrobial activity against Aspergillus fumigatus RCMB 002008 at 5 mg/ml by agar diffusion technique; method in brief: as §1
Pseudomonas aeruginosa [22] = test: Antimicrobial activity against Pseudomonas aeruginosa RCMB 102002 at 1 mg/ml by agar diffusion technique; method in brief: as §1
Aspergillus fumigatus [23] = test: Antimicrobial activity against Aspergillus fumigatus RCMB 002008 at 1 mg/ml by agar diffusion technique; method in brief: as §1
Candida albicans [24] = test: Antimicrobial activity against Candida albicans RCMB 005003 at 1 mg/ml by agar diffusion technique; method in brief: as §1

Row | SMILES | zone of inhibition at 1000 µg/mL [1] | zone of inhibition at 5000 µg/mL (Pseudomonas aeruginosa [2]) | zone of inhibition at 2500 µg/mL (Escherichia coli [3]) | zone of inhibition at 5000 µg/mL (Bacillus subtilis [4]) | zone of inhibition at 2500 µg/mL (Penicillium italicum [5]) | zone of inhibition at 2500 µg/mL (Bacillus subtilis [6]) | zone of inhibition at 2500 µg/mL (Staphylococcus aureus [7]) | zone of inhibition at 1000 µg/mL (Escherichia coli [8]) | zone of inhibition at 5000 µg/mL (Penicillium italicum [9]) | zone of inhibition at 5000 µg/mL (Candida albicans [10]) | zone of inhibition at 1000 µg/mL (Bacillus subtilis [11]) | zone of inhibition at 2500 µg/mL [12] | zone of inhibition at 2500 µg/mL (Candida albicans [13]) | zone of inhibition at 1000 µg/mL (Staphylococcus aureus [14]) | zone of inhibition at 1000 µg/mL (Penicillium italicum [15]) | zone of inhibition at 5000 µg/mL [16] | zone of inhibition at 2500 µg/mL (Aspergillus fumigatus [17]) | zone of inhibition at 5000 µg/mL (Staphylococcus aureus [18]) | zone of inhibition at 2500 µg/mL (Pseudomonas aeruginosa [19]) | zone of inhibition at 5000 µg/mL (Escherichia coli [20]) | other results
1 | S=c1[nH]nc(-c2cccnc2)n1/N=C\c1ccccc1OCCOCCOCCOc1ccccc1/C=N\n1c(-c2cccnc2)n[nH]c1=S | 0 mm | 0 mm | 0 mm | 0 mm | 1 mm | 0 mm | 0 mm | 0 mm | 6 mm | 1 mm | 0 mm | 0 mm | 0 mm | 0 mm | 1 mm | 0 mm | 0 mm | 1 mm | 0 mm | 0 mm | zone of inhibition at 5000 µg/mL (Aspergillus fumigatus [21]): 0 mm; zone of inhibition at 1000 µg/mL (Pseudomonas aeruginosa [22]): 0 mm; zone of inhibition at 1000 µg/mL (Aspergillus fumigatus [23]): 0 mm; zone of inhibition at 1000 µg/mL (Candida albicans [24]): 0 mm
2 | S=c1[nH]nc(-c2cccnc2)n1/N=C\c1ccccc1OCCCOc1ccccc1/C=N\n1c(-c2cccnc2)n[nH]c1=S | 0 mm | 0 mm | 0 mm | 1 mm | 0 mm | 1 mm | 1 mm | 0 mm | 0 mm | 0 mm | 1 mm | 1 mm | 0 mm | 0 mm | 0 mm | 1 mm | 0 mm | 1 mm | 0 mm | 0 mm | zone of inhibition at 5000 µg/mL (Aspergillus fumigatus [21]): 0 mm; zone of inhibition at 1000 µg/mL (Pseudomonas aeruginosa [22]): 0 mm; zone of inhibition at 1000 µg/mL (Aspergillus fumigatus [23]): 0 mm; zone of inhibition at 1000 µg/mL (Candida albicans [24]): 0 mm
3 | C1=N\n2c(nnc2-c2cccnc2)SCCCCSc2nnc(-c3cccnc3)n2/N=C\c2ccccc2OCCOCCOCCOc2ccccc2/1 | 0 mm | 1 mm | 1 mm | 0 mm | 0 mm | 0 mm | 0 mm | 0 mm | 0 mm | 0 mm | 0 mm | 0 mm | 0 mm | 0 mm | 0 mm | 1 mm | 0 mm | 1 mm | 1 mm | 1 mm | zone of inhibition at 5000 µg/mL (Aspergillus fumigatus [21]): 0 mm; zone of inhibition at 1000 µg/mL (Pseudomonas aeruginosa [22]): 0 mm; zone of inhibition at 1000 µg/mL (Aspergillus fumigatus [23]): 0 mm; zone of inhibition at 1000 µg/mL (Candida albicans [24]): 0 mm
4 | S=c1[nH]nc(-c2cccnc2)n1/N=C\c1ccccc1OCCCCOc1ccccc1/C=N\n1c(-c2cccnc2)n[nH]c1=S | 0 mm | 1 mm | 0 mm | 0 mm | 1 mm | 0 mm | 0 mm | 0 mm | 1 mm | 1 mm | 0 mm | 1 mm | 0 mm | 0 mm | 1 mm | 1 mm | 0 mm | 1 mm | 1 mm | 0 mm | zone of inhibition at 5000 µg/mL (Aspergillus fumigatus [21]): 0 mm; zone of inhibition at 1000 µg/mL (Pseudomonas aeruginosa [22]): 0 mm; zone of inhibition at 1000 µg/mL (Aspergillus fumigatus [23]): 0 mm; zone of inhibition at 1000 µg/mL (Candida albicans [24]): 0 mm
